# Experimental data of several laboratories.
# Protocols differ between the studies behind these lines.
# AChE: AChE (Phlebotomus papatasi, UniProt M1F887)
# M-phase phosphoprotein 8 chromodomain: M-phase phosphoprotein 8, chromodomain (Homo sapiens, UniProt Q99549)
# ESR1: Estrogen receptor (ESR1, Homo sapiens, UniProt P03372)
Compound,target,assay,quantity,result
c1cc[c]([Sn]([c]2ccccc2)[c]2ccccc2)cc1,"Peroxisome proliferator-activated receptor gamma (Pparg, Mus musculus, UniProt P37238)","reporter gene, agonist, luciferase",EC50,0.07 µM
COc1cc2c3cc1Oc1cc(ccc1O)C[C@@H]1c4c(cc(OC)c(O)c4Oc4ccc(cc4)C[C@@H]3N(C)CC2)CC[N+]1(C)C,AChE,"enzyme activity, inhibitor",IC50,38.9 µM
CCN(CCCC[C@H](NC(=O)[C@H](CC(C)C)NC(=O)[C@H](C)NC(=O)[C@H](Cc1ccco1)NC(=O)c1cccnc1)C(=O)N[C@@H](CO)C(N)=O)C(C)C,M-phase phosphoprotein 8 chromodomain,"cell-free assay, TR-FRET",IC50,11 µM
Oc1ccc(-c2cccc(Cl)c2)cc1Cl,ESR1,"reporter gene, agonist, luciferase",EC50,8.2 µM
O=C1C[C@@H](c2ccc(O)cc2)Oc2cc(O)ccc21,ESR1,"reporter gene, agonist, luciferase",EC50,0.681 µM
CCN(CCCC[C@H](NC(=O)[C@H](Cc1ccc(OC)c(OC)c1)NC(=O)[C@H](C)NC(=O)[C@H](Cc1ccccc1)NC(=O)c1cccnc1)C(=O)N[C@@H](CO)C(N)=O)C(C)C,M-phase phosphoprotein 8 chromodomain,"cell-free assay, TR-FRET",IC50,1.9 µM
N[C@@H](Cc1ccc(O)cc1)C(=O)O,"Iodotyrosine deiodinase (Haliscomenobacter hydrossis, UniProt F4KU78)","binding, fluorescence",Kd,> 1200 µM
CC[n+]1c(-c2ccccc2)c2cc(N)ccc2c2ccc(N)cc21,AChE,"enzyme activity, inhibitor",IC50,14.1 µM
CCN(CCCC[C@H](NC(=O)[C@H](CC(C)C)NC(=O)[C@H](C)NC(=O)[C@H](Cc1cccnc1)NC(=O)c1cccnc1)C(=O)N[C@@H](CO)C(N)=O)C(C)C,M-phase phosphoprotein 8 chromodomain,"cell-free assay, TR-FRET",IC50,1.8 µM
Clc1ccc(-c2ccc(Cl)cc2Cl)cc1,ESR1,"reporter gene, agonist, luciferase",EC50,27 µM
Cc1cc(O)cc(C)c1C[C@H](N)C(=O)N[C@H](C)C(=O)NCC(=O)N[C@@H](Cc1ccc(Cl)cc1)C(=O)N(C)CCC[C@@]1(c2ccc(F)cc2)OCc2cc(C#N)ccc21,"Alpha-2C adrenergic receptor (ADRA2C, Homo sapiens, UniProt P18825)","ligand displacement, radioligand",Ki,0.24 µM
CCN(CCCC[C@H](NC(=O)[C@H](CC(C)C)NC(=O)[C@H](C)NC(=O)[C@H](Cc1ccccc1)NC(=O)c1ccc(N(C)C)cc1)C(=O)N[C@@H](CO)C(N)=O)C(C)C,M-phase phosphoprotein 8 chromodomain,"cell-free assay, TR-FRET",IC50,0.38 µM
C[C@H]1CCC[C@H](O)CCCCCc2cc(O)cc(O)c2C(=O)O1,ESR1,"reporter gene, agonist, luciferase",EC50,0.000134 µM
Oc1ccc(-c2ccc(Cl)cc2)c(Cl)c1,ESR1,"reporter gene, agonist, luciferase",EC50,0.1 µM
